Experimental data as given in publication PMC4083586 (Biotechnology journal, 2011).

Tested on: porcine parvovirus (PPV)
Test: PPV removal by peptide-resin columns from 7.5% human blood plasma
Type: binding, porcine parvovirus (PPV) NADL-2 strain
Conditions: Figure 3B
Method in brief: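 Peptides on resin at 0.10 mmol/g dry resin with a four-unit ethylene oxide spacer; 0.5 ml settled resin in PBS per column; acetylated control. About 5 log₁₀ (MTT/ml) PPV was pumped at 0.1 ml/min. Fractions of 0.5 ml (one column volume) were titered by MTT assay on PK-13 cells. Clearance over five column volumes was expressed relative to a reference trimer ligand (100%). Duplicates.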

YKLKYY
PPV clearance of the first five column volumes, ranking among ligands: highest virus clearance
